Assay results: ChEMBL document CHEMBL2384901, “Synthesis and biology of oligoethylene glycol linked naphthoxylosides” (Bioorg Med Chem, 2013)

Columns and labels:
[1] = Cytotoxicity against human CCD-1095SK cells assessed as growth inhibition after 96 hrs by crystal violet staining assay; type: cell-based; details: read-out: ED50
Summary of the method: (§1)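 Cells plated at 5000/well in MEM Earle's or RPMI-1640 with 10% FBS. After 24 h, medium changed to Ham's F-12 with insulin (10 µg/mL), transferrin (25 µg/mL), 1% L-glutamine, 10 ng/mL EGF and xylosides at 5–500 µM, for 96 h. Cells fixed in 0.25% glutaraldehyde and stained with 0.1% crystal violet. Lysed in 1% Triton X-100; A595 read. ED50 reported.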

[2] = tested on: HCC70; experiment: Induction of heparan sulphate synthesis in human HCC70 cells assessed as proportion of heparan sulphate of total GAGs; type: functional; set-up: concentration or dose not given beside the values
Summary of the method: (§2)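 Xyloside-primed [35S]sulfate material was pooled from Superose 6 fractions, 35–51 for HCC70 and 34–51 for CCD-1095Sk. HS was cleaved by deaminative HNO2 at pH 1.5, then the digest was re-separated by gel permeation. Radioactivity was measured by β-counting.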

[3] = tested on: HCC70; experiment: Induction of glycosaminoglycan synthesis in human HCC70 cells assessed as [35S]sulfate incorporation at 100 uM after 24 hrs by bata counting analysis relative to untreated control
[4] = Induction of glycosaminoglycan synthesis in human CCD-1095SK cells assessed as [35S]sulfate incorporation at 100 uM after 24 hrs by bata counting analysis relative to untreated control
[5] = Induction of heparan sulphate synthesis in human CCD-1095SK cells assessed as proportion of heparan sulphate of total GAGs; type: functional; set-up: concentration or dose not given beside the values; summary of the method: as §2
[6] = tested on: HCC70; experiment: Cytotoxicity against human HCC70 cells assessed as growth inhibition after 96 hrs by crystal violet staining assay; type: functional; details: HCC70, 96 h, read-out: ED50 (the source's name); summary of the method: as §1

| Structure (SMILES) | GI50 at 96 h [1] [µM] | Activity [2] [%] | fold change (FC) [3] | fold change (FC) [4] | Activity [5] [%] | EC50 [6] [µM] |
| --- | --- | --- | --- | --- | --- | --- |
| O[C@@H]1[C@@H](O)[C@H](OCCOCCOc2ccc3ccccc3c2)OC[C@H]1O | 150 | 5 | 29 | 80 | 2 | 129 |
| O[C@@H]1[C@@H](O)[C@H](Oc2ccc3ccccc3c2)OC[C@H]1O | 152 | 9 | 16 | 24 | 3 | 243 |
| Oc1ccc2cc(CO[C@@H]3OC[C@@H](O)[C@H](O)[C@H]3O)ccc2c1 | 223 | 14 | 42 | 98 | 7 | 282 |
| O[C@@H]1[C@@H](O)[C@H](OCCOCCOCCOc2ccc3ccccc3c2)OC[C@H]1O | 70 | 15 | 21 | 74 | 20 | 87 |
| Oc1ccc2cc(O[C@@H]3OC[C@@H](O)[C@H](O)[C@H]3O)ccc2c1 | 258 | 28 | 37 | 74 | 6 | 7 |
| Oc1ccc2cc(OCCO[C@@H]3OC[C@@H](O)[C@H](O)[C@H]3O)ccc2c1 | 280 | 34 | 29 | 90 | 26 | 178 |
| O[C@@H]1[C@@H](O)[C@H](OCc2ccc3ccccc3c2)OC[C@H]1O | 298 | 14 | 31 | 55 | 7 | 267 |
| O[C@@H]1[C@@H](O)[C@H](OCCOc2ccc3ccccc3c2)OC[C@H]1O | 140 | 9 | 26 | 79 | 3 | 221 |
